The target in data set [1] is Glycogen synthase kinase-3 beta (Homo sapiens) (UniProt P49841). Kind of data set: Inhibition of GSK3-beta in human A549 cells after 24 hrs by Western blot analysis. It is filed as cell-based. A digest of the protocol: (§1)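 A549 cells (RPMI 1640, 10% FBS, 37 °C, 5% CO2) exposed to the compound at various concentrations for 24 or 48 h. Lysates run on 6–15% SDS-PAGE, transferred to PVDF, probed with primary antibodies overnight at 4 °C, and detected by ECL. Blots shown are representative of three independent experiments.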
Glycogen synthase kinase-3 beta (Homo sapiens), sequence (P49841 whole entry, looked up): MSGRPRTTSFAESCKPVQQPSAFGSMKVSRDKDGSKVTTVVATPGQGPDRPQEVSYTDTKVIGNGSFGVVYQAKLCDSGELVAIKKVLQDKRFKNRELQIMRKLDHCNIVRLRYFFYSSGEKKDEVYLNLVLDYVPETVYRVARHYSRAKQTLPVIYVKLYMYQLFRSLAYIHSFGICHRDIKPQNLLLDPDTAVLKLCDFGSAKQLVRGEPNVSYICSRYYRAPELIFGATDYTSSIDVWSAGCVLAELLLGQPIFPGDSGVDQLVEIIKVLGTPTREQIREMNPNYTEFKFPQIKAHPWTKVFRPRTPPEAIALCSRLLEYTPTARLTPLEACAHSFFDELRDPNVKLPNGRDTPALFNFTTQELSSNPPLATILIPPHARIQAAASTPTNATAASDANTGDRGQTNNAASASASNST
A general note: Immunoblotting shows a protein as a band on a membrane.

The test system of data set [2] is A549. Description: Cell cycle arrest in human A549 cells assessed as accumulation at Sub-G1 phase at 20 nM after 48 hrs by propidium iodide staining-based flow cytometric analysis (reference value: 0.2 %). It is filed as functional.
The subject of data set [3] is A549. Kind of data set: Cell cycle arrest in human A549 cells assessed as accumulation at G0/G1 phase at 5 nM after 24 hrs by propidium iodide staining-based flow cytometric analysis (reference value: 49.6 %). It is filed as functional.
Data set [4] deals with MRC5. Kind of data set: Antiproliferative activity against human MRC5 cells after 3 days by SRB assay. It is filed as cell-based. As to conditions: mrc5, 72 h. The method, boiled down:
(§2)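 Cells seeded at 5 × 10^4 cells/mL and exposed to a range of concentrations for 3 days. Fixed with 10% TCA, then SRB stain read. Growth expressed as % of solvent-treated control. IC50 obtained by nonlinear regression of percent survival versus concentration.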
On the technique in general: In SRB staining, fixed cells bind dye roughly in proportion to their protein.

The test system of data set [5] is A549. Description: Cell cycle arrest in human A549 cells assessed as accumulation at S phase at 5 nM after 48 hrs by propidium iodide staining-based flow cytometric analysis (reference value: 31.6 %). Format: functional.
The test system of data set [6] is A549. Kind of data set: Cell cycle arrest in human A549 cells assessed as accumulation at G0/G1 phase at 5 nM after 48 hrs by propidium iodide staining-based flow cytometric analysis (reference value: 49.6 %). It is filed as functional. (A flow cytometer gives signals particle by particle.)
Data set [7] deals with Epidermal growth factor receptor (Homo sapiens) (UniProt P00533). Description: Inhibition of EGFR phosphorylation in […]-stimulated human A549 cells pretreated at 20 nM by Western blot analysis. Format: cell-based. A digest of the protocol:
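A549 cells serum-starved 24 h, pretreated with 20 nM for 2 h, then stimulated with EGF (10 ng/mL) for 10 min. EGFR, Akt and ERK phosphorylation and levels assessed by Western blot.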

Data set [8] concerns HCT-116. Kind of data set: Antiproliferative activity against human HCT116 cells after 3 days by SRB assay. The conditions noted are these: HCT-116, 72 h. It is filed as functional, cell-based. The method, boiled down: as §2
Data set [9] concerns SNU-638. Description: Antiproliferative activity against human SNU638 cells after 3 days by SRB assay. It is filed as functional, cell-based. The conditions noted are these: SNU-638, 72 h. A digest of the protocol:
as §2

Data set [10] addresses Serine/threonine-protein kinase mTOR (Homo sapiens) (UniProt P42345). Kind of data set: Inhibition of MTOR phosphorylation in human A549 cells at 20 nM after 24 to 48 hrs by Western blot analysis. Format: cell-based. The method, boiled down:
as §1

The target in data set [11] is Hepatocyte growth factor receptor (Homo sapiens) (UniProt P08581). Kind of data set: Inhibition of c-Met-mediated 4EBP1 phosphorylation in HGF-stimulated human A549 cells pretreated at 5 to 100 nM by Western blot analysis. Format: cell-based. A digest of the protocol: (§3)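 A549 cells pretreated for 2 h with the compound at 5, 20 or 100 nM, then stimulated with HGF (50 ng/mL) for 10 min. c-Met and its downstream signalling proteins read by Western blot (SDS-PAGE, PVDF transfer, ECL detection).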
Hepatocyte growth factor receptor (Homo sapiens), sequence (P08581 whole entry): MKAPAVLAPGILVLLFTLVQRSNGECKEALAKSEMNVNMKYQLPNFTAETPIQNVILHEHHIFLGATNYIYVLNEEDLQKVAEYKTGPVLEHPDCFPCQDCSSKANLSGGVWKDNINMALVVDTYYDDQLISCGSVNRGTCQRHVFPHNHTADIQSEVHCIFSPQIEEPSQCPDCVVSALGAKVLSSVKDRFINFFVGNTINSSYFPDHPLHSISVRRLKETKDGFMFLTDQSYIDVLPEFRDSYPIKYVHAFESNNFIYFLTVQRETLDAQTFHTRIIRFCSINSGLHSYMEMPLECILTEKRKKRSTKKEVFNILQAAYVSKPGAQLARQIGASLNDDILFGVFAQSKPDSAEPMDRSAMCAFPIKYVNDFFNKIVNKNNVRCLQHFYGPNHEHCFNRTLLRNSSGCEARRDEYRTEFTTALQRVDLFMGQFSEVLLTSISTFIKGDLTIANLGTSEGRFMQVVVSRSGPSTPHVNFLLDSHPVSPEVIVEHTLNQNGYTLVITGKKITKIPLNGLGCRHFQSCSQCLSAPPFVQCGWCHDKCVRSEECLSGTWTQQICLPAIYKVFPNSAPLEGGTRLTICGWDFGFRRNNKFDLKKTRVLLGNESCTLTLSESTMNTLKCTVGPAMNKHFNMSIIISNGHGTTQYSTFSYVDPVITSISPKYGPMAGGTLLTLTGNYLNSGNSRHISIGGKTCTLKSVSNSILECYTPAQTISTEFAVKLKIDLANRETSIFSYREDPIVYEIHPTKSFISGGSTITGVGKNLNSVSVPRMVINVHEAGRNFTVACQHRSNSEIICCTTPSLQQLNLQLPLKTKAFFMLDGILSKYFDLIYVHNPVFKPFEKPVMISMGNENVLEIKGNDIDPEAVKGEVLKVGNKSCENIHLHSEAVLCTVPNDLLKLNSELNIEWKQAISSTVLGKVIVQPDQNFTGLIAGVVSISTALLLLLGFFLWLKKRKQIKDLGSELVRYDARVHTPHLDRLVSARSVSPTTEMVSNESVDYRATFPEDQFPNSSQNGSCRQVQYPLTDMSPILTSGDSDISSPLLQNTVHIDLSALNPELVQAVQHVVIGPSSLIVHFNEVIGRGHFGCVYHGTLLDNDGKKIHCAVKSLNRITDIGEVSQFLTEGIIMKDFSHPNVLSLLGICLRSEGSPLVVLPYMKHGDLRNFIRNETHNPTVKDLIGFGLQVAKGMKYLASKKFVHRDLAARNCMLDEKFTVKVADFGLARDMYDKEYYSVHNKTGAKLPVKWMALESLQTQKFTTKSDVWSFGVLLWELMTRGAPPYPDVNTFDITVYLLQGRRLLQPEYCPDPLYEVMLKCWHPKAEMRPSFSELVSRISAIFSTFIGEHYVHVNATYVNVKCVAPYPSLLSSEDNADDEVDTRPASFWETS

Data set [12] has as its system Mus musculus. Description: Toxicity in BALB/c mouse xenografted with human A549 cells in assessed as overt signs at 0.5 mg/kg, po once daily for 14 days measured for 27 days relative to control. Format: organism-based. Also noted: dose 0.5 mg/kg, route oral. As to conditions: in vivo, 648 h. A digest of the protocol: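 Female nu/nu mice were injected sc in the right flank with 3 × 10^6 A549 cells. At about 100 mm3 tumour volume, mice were randomised into groups of five. Compound was given orally at 0.2 or 0.5 mg/kg once daily for 14 days in ethanol/Tween 80/H2O (1:1:98). Body weight and overt toxicity were monitored against vehicle controls.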

In data set [13] the test system is NCI-H358. Kind of data set: Antiproliferative activity against human NCI-H358 cells after 3 days by SRB assay. The conditions noted are these: NCI-H358, 72 h. Format: functional, cell-based. A digest of the protocol:
as §2

Data set [14] deals with A549. Kind of data set: Antiproliferative activity against human A549 cells assessed as growth inhibition incubated for 24 hrs measured 24 hrs after compound washout by SRB assay. Format: functional, cell-based. The method, boiled down: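 A549 cells exposed to a range of concentrations for 24 h, washed with PBS and kept in drug-free medium for 24 h. Compared with continuous 24 h and 48 h exposure. Viability read by SRB. Means ± SE of triplicate tests.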

Data set [15] can be described thus: Antiproliferative activity against human H1299 cells after 3 days by SRB assay. Format: functional, cell-based. The conditions noted are these: NCI-H1299, 72 h. The method, boiled down: as §2
The test system of data set [16] is A549. Description: Downregulation of cyclin A expression in human A549 cells at G1 phase at 5 to 100 nM after 24 to 48 hrs by Western blot analysis. It is filed as functional, cell-based. A digest of the protocol:
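A549 cells treated with a range of concentrations for 24 or 48 h. Lysates run on 6–15% SDS-PAGE and blotted to PVDF, blocked in 5% milk/PBST. Primary antibodies overnight at 4 °C, secondary 2 h at room temperature, ECL detection. Representative of three independent experiments.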

In data set [17] the test system is A549. Description: Cell cycle arrest in human A549 cells assessed as accumulation at G0/G1 phase at 100 nM after 48 hrs by propidium iodide staining-based flow cytometric analysis (reference value: 49.6 %). Format: functional.
The subject of data set [18] is SK-MES-1. Kind of data set: Antiproliferative activity against human SK-MES cells after 3 days by SRB assay. As to conditions: SK-MES-1, 72 h. It is filed as functional, cell-based. The method, boiled down: as §2
Data set [19] addresses Hepatocyte growth factor receptor (Homo sapiens) (UniProt P08581). Kind of data set: Inhibition of c-Met-mediated FKHRL1 phosphorylation in HGF-stimulated human A549 cells pretreated at 5 to 100 nM by Western blot analysis. Format: cell-based. A digest of the protocol:
as §3

The test system of data set [20] is A549. Description: Inhibition of Akt-signaling in human A549 cells at 5 to 40 nM after 24 hrs by Western blot analysis. Format: cell-based. The method, boiled down: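 A549 cells exposed for 24 or 48 h to a range of concentrations. Akt/mTOR pathway proteins in lysates assessed by Western blot (SDS-PAGE, PVDF, ECL detection).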

pIC50: −log10 of the molar value. Activity calls are given as the source filed them. The rule behind the calls is not given here.

Epidermal growth factor receptor (Homo sapiens), sequence (P00533 whole entry): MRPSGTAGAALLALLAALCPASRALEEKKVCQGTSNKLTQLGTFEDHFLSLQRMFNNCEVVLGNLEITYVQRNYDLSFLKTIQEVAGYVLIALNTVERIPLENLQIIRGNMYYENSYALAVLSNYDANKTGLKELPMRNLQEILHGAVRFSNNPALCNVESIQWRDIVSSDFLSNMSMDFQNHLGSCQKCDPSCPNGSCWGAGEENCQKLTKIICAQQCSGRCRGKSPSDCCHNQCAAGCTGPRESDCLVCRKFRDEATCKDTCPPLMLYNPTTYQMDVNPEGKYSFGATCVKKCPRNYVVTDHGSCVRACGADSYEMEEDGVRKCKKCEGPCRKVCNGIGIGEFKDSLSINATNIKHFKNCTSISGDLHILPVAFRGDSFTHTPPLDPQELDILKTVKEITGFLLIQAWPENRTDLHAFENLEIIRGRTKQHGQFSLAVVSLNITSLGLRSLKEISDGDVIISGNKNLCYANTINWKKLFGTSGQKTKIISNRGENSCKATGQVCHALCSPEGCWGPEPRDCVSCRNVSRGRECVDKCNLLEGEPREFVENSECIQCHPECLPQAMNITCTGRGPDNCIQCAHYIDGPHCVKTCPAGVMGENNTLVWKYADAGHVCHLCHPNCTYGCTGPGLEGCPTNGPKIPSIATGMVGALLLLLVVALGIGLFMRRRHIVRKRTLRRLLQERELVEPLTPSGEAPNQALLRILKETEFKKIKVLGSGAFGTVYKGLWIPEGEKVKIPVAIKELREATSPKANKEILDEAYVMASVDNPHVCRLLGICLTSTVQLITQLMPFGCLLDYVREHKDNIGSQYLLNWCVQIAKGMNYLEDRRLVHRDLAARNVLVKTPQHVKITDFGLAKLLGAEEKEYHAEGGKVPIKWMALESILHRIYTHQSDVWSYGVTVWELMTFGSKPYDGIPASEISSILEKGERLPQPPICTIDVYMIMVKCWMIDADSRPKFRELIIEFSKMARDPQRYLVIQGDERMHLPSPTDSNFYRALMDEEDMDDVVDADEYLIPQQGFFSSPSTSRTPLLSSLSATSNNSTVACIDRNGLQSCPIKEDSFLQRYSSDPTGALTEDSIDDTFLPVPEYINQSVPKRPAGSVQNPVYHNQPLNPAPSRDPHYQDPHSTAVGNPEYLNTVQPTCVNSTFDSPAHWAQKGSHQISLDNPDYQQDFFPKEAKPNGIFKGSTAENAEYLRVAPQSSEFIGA

The pIC50 is −log10 of the IC50, conventionally taken in molar units. A high value points to a low IC50. Regarding `C=C(C)[C@@]12O[C@@]3(/C=C/C=C/CCCCC)O[C@@H]1[C@@H]1[C@@H]4O[C@]4(CO)[C@@H](O)[C@]4(O)C(=O)C(C)=C[C@H]4[C@@]1(O3)[C@H](C)[C@H]2OC(C)=O` [YUANHUADINE], the inhibition result in data set [1] was “Dose-dependent effect”. The Activity in [2] was 0.4%; in [3] it was 67%; in data set [5] it was 12%; in data set [6], 62.2%; in [12] it was “Non-toxic”; in data set [17] it was 61.1%. In data set [4], the “growth inhibition (GI)” value is recorded as “Non-toxic”. For the same compound, the inhibition entry in data set [7], in [10], in data set [11], in [19] and in [20] was “Active” throughout. In addition, the pIC50 was 4.99 in data set [8]; below 4.70 in data set [9]; 5.04 in data set [13]; 5.25 in [15]; above 12.00 in [18]. Moreover, in [14], the “growth inhibition (GI)” value was “Active”. Also, the outcome in data set [16] was Active.

(Values after ChEMBL document CHEMBL1909581, “Growth inhibition of human lung cancer cells via down-regulation of epidermal growth factor receptor signaling by yuanhuadine, a daphnane diterpene from Daphne genkwa” (J Nat Prod, 2011).)
